Legend:
Canis familiaris [1] = experiment: Diuretic activity in mongrel dog assessed as chloride level in excreted urine at 2 mg/kg, po measured for 6 hrs (reference value: 2 mequivalents); assay type: functional, Canis lupus familiaris
Canis familiaris [2] = experiment: Diuretic activity in mongrel dog assessed as volume of excreted urine at 2 mg/kg, po measured for 6 hrs (RVb = 180 ml)
Canis familiaris [3] = experiment: Diuretic activity in mongrel dog assessed as potassium level in excreted urine at 2 mg/kg, po measured for 6 hrs (reference value: 1 mequivalents); assay type: functional, Canis lupus familiaris
Canis familiaris [4] = experiment: Diuretic activity in mongrel dog assessed as sodium level in excreted urine at 2 mg/kg, po measured for 6 hrs (reference value: 2 mequivalents); assay type: functional, Canis lupus familiaris
Canis familiaris [5] = experiment: Diuretic activity in mongrel dog assessed as volume of excreted urine at 0.4 mg/kg, po measured for 6 hrs (RVb = 180 ml)
Canis familiaris [6] = experiment: Diuretic activity in mongrel dog assessed as sodium level in excreted urine at 0.1 mg/kg, iv measured […] after dosage (reference value: 36 uequiv/min); assay type: functional, Canis lupus familiaris
Summary of the method: (§1)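 Compounds were given iv to dogs as Na salts in H2O. […] The baseline is the mean of two 15-min periods before dosing. The response is the mean of two consecutive 15-min periods of maximal Na+ excretion, usually 15–45 min post-dose. Na+, K+ and Cl- are in μequiv/min and urine volume in ml/min, reported as control/drug.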

Canis familiaris [7] = experiment: Diuretic activity in mongrel dog assessed as potassium level in excreted urine at 1 mg/kg, iv measured between 15 to 45 mins after dosage (reference value: 6 to 47 uequiv/min); assay type: functional, Canis lupus familiaris; summary of the method: as §1
Canis familiaris [8] = experiment: Diuretic activity in mongrel dog assessed as chloride level in excreted urine at 0.1 mg/kg, iv measured between 15 to 45 mins after dosage (reference value: 14 uequiv/min); assay type: functional, Canis lupus familiaris; summary of the method: as §1
Canis familiaris [9] = experiment: Diuretic activity in mongrel dog assessed as volume of excreted urine at 0.1 mg/kg, iv measured between 15 to 45 mins after dosage (reference value: 1 ml/min); assay type: functional, Canis lupus familiaris; summary of the method: as §1
Canis familiaris [10] = experiment: Diuretic activity in mongrel dog assessed as potassium level in excreted urine at 1 mg/kg, po measured for 6 hrs (reference value: 1 mequivalents); assay type: functional, Canis lupus familiaris
Canis familiaris [11] = experiment: Diuretic activity in mongrel dog assessed as sodium level in excreted urine at 1 mg/kg, po measured for 6 hrs (reference value: 2 mequivalents); assay type: functional, Canis lupus familiaris
Canis familiaris [12] = experiment: Diuretic activity in mongrel dog assessed as volume of excreted urine at 1 mg/kg, iv measured between 15 to 45 mins after dosage (reference value: 1 to 4 ml/min); assay type: functional, Canis lupus familiaris; summary of the method: as §1
Canis familiaris [13] = experiment: Diuretic activity in mongrel dog assessed as volume of excreted urine at 1 mg/kg, po measured for 6 hrs (RVb = 180 ml)
Canis familiaris [14] = experiment: Diuretic activity in mongrel dog assessed as potassium level in excreted urine at 0.4 mg/kg, po measured for 6 hrs (reference value: 1 mequivalents); assay type: functional, Canis lupus familiaris
Canis familiaris [15] = experiment: Diuretic activity in mongrel dog assessed as potassium level in excreted urine at 0.1 mg/kg, iv measured between 15 to 45 mins after dosage (reference value: 14 uequiv/min); assay type: functional, Canis lupus familiaris; summary of the method: as §1
Canis familiaris [16] = experiment: Diuretic activity in mongrel dog assessed as sodium level in excreted urine at 10 mg/kg, iv measured […] after dosage (reference value: 5 to 66 uequiv/min); assay type: functional, Canis lupus familiaris; summary of the method: as §1
Canis familiaris [17] = experiment: Diuretic activity in mongrel dog assessed as sodium level in excreted urine at 3 mg/kg, po measured for 6 hrs (reference value: 2 mequivalents); assay type: functional, Canis lupus familiaris
Canis familiaris [18] = experiment: Diuretic activity in mongrel dog assessed as chloride level in excreted urine at 1 mg/kg, po measured for 6 hrs (reference value: 2 mequivalents); assay type: functional, Canis lupus familiaris
Canis familiaris [19] = experiment: Diuretic activity in mongrel dog assessed as chloride level in excreted urine at 10 mg/kg, iv measured between 15 to 45 mins after dosage (reference value: 3 to 64 uequiv/min); assay type: functional, Canis lupus familiaris
Summary of the method: (§2)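 Compounds were given iv to dogs as Na salts in H2O. The baseline is the mean of two 15-min periods before dosing. The response is the mean of two consecutive 15-min periods of maximal Na+ excretion, usually 15–45 min post-dose. Na+, K+ and Cl- are in μequiv/min and urine volume in ml/min, reported as control/drug.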

Canis familiaris [20] = experiment: Diuretic activity in mongrel dog assessed as potassium level in excreted urine at 3 mg/kg, po measured for 6 hrs (reference value: 1 mequivalents); assay type: functional, Canis lupus familiaris
Canis familiaris [21] = experiment: Diuretic activity in mongrel dog assessed as chloride level in excreted urine at 1 mg/kg, iv measured between 15 to 45 mins after dosage (reference value: 1 to 70 uequiv/min); assay type: functional, Canis lupus familiaris; summary of the method: as §2
Canis familiaris [22] = experiment: Diuretic activity in mongrel dog assessed as potassium level in excreted urine at 10 mg/kg, iv measured between 15 to 45 mins after dosage (reference value: 7 to 63 uequiv/min); assay type: functional, Canis lupus familiaris; summary of the method: as §1
Canis familiaris [23] = experiment: Diuretic activity in mongrel dog assessed as chloride level in excreted urine at 3 mg/kg, po measured for 6 hrs (reference value: 2 mequivalents); assay type: functional, Canis lupus familiaris
Canis familiaris [24] = experiment: Diuretic activity in mongrel dog assessed as sodium level in excreted urine at 1 mg/kg, iv measured […] after dosage (reference value: 3 to 95 uequiv/min); assay type: functional, Canis lupus familiaris; summary of the method: as §2
Canis familiaris [25] = experiment: Diuretic activity in mongrel dog assessed as volume of excreted urine at 10 mg/kg, iv measured between 15 to 45 mins after dosage (reference value: 1 to 4 ml/min); assay type: functional, Canis lupus familiaris; summary of the method: as §1

C/C(=C\c1ccc(OCC(N)=O)c(Cl)c1Cl)[N+](=O)[O-]
Activity (Canis familiaris [1]): 39 milliequivalent
Activity (Canis familiaris [2]): 485 mL
Activity (Canis familiaris [3]): 8 milliequivalent
Activity (Canis familiaris [4]): 25 milliequivalent

CC(=O)C(=Cc1ccc(OCC(=O)O)c(Cl)c1Cl)C(C)=O
Activity (Canis familiaris [5]): 762 mL
Activity (Canis familiaris [6]): 984 uEq/min
Activity (Canis familiaris [7]): 104 uEq/min
Activity (Canis familiaris [8]): 1100 uEq/min
Activity (Canis familiaris [9]): 9 mL/min
Activity (Canis familiaris [10]): 7 milliequivalent
Activity (Canis familiaris [11]): 30 milliequivalent
Activity (Canis familiaris [12]): 11 mL/min
Activity (Canis familiaris [13]): 492 mL
Activity (Canis familiaris [14]): 6 milliequivalent
Activity (Canis familiaris [15]): 187 uEq/min

C=C(CC)C(=O)c1ccc(OCC(=O)O)c(Cl)c1Cl [ETHACRYNIC ACID]
Activity (Canis familiaris [16]): 2989 uEq/min
Activity (Canis familiaris [17]): 37 milliequivalent
Activity (Canis familiaris [18]): 26 milliequivalent
Activity (Canis familiaris [7]): 52 uEq/min
Activity (Canis familiaris [10]): 5 milliequivalent
Activity (Canis familiaris [11]): 21 milliequivalent
Activity (Canis familiaris [19]): 3324 uEq/min
Activity (Canis familiaris [20]): 7 milliequivalent
Activity (Canis familiaris [12]): 6 mL/min
Activity (Canis familiaris [21]): 244 uEq/min
Activity (Canis familiaris [22]): 194 uEq/min
Activity (Canis familiaris [23]): 42 milliequivalent
Activity (Canis familiaris [24]): 188 uEq/min
Activity (Canis familiaris [25]): 22 mL/min

From ChEMBL document CHEMBL3272208, “(Vinylaryloxy)acetic acids. A new class of diuretic agents. 3. ((2-Nitro-1-alkenyl)aryloxy)acetic acids” (1976)
